Experimental data taken from the EternaBench riboswitch data.

Tests used:
MS2 coat protein [1] = assay: apparent Kd, MS2 coat protein; higher = weaker binding; RNA-MaP array; theophylline 2 mM where present
In short: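 Apparent Kd: the median of filtered binding-curve fits from single clusters. Designs were transcribed on Illumina sequencing-chip clusters by stalled E. coli RNA polymerase and titrated with SNAP-549-labelled MS2 coat protein from 0.7 or 1.5 nM, doubling to 3 µM, in 100 mM Tris-HCl pH 7.5, 80 mM KCl, 4 mM MgCl2, BSA, DTT, yeast tRNA and Tween-20. Each series ran without and then with constant ligand, and green signal was normalised to red-channel RNA signal and control-cluster median Fmax.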

MS2 coat protein [2] = assay: apparent Kd, MS2 coat protein; higher = weaker binding; RNA-MaP array; details: designed as: ON switch for flavin mononucleotide
In short: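 Designed RNAs were transcribed on an Illumina sequencing chip from sequenced DNA templates. They were incubated at room temperature with fluorescently labeled MS2 coat protein at 1.5 nM to 3 μM, for 0.8–1.5 h at the lowest to 10–20 min at the highest concentrations, in Tris-HCl pH 7.5 buffer with KCl, MgCl2, BSA, DTT, tRNA and Tween20, with or without input ligand. Apparent Kd is the median of per-cluster binding-curve fits. Designs measured on fewer than 10 clusters were excluded.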

[3] = designed as: OFF switch for theophylline, no ligand
[4] = ligand present: theophylline, designed as: OFF switch for theophylline
[5] = designed as: ON switch for theophylline, no ligand
[6] = ligand present: theophylline, designed as: ON switch for theophylline

Sequence | apparent Kd (MS2 coat protein [1]; [3]) | apparent Kd (MS2 coat protein [1]; [4]) | apparent Kd (MS2 coat protein [1]; [5]) | apparent Kd (MS2 coat protein [1]; [6]) | further results
ACAUGAGGAUCACCCAUGUGCAGCACGGAUACCAGCGUCCUAGUGCGCCCUUGGCAGCCGGACAUGAGGAUCACCCAUGUGUGGG | 77.6 nM | 219 nM |  |  | 
ACGAACGAUAGUGAUACCAGACGAACAUGAGGAUCACCCAUGUUAUACACAUGGUUUAUUGUCCCUUGGCAGCACUUUAAGUUCG | 147 nM | 89.6 nM |  |  | 
AUAUGAUCAUGUGAUACCAGAAAUGGUAGUCCUCGCUGGAUUACAUGAGGAUCACCCAUGUUCCCUUGGCAGCAUAUGAUCAUAU | 66.6 nM | 751 nM |  |  | 
AUAUUAGACCUGGAUACCAGCGACAUGAGGAUCACCCAUGUAUGUGCAUCAGCCAUGAUAUGCCCUUGGCAGCCACCGAGGUCGU | 13.6 nM | 37.2 nM |  |  | 
AACAGGGCUUCCACGAAGCCCUAAGGUGAUACCAGCACAUGUAAGUGCCCUUGGCAGCACGGUACAUGAGGAUCACCCAUGUAGA |  |  | 50.3 nM | 366 nM | 
UGACAUUGCUCAGAUACCAGACAUGAGGAUCACCCAUGUACCAAGGUAAGAAAAUAACAUGUCCCUUGGCAGCUGAGCAAUGUCU | 16.2 nM | 240 nM |  |  | 
AAGGUGAUCCGUGAUACCAGCUCAACAUGAGGAUCACCCAUGUAAGCCUGGAAACAGGCGAGCCCUUGGCAGCACGGUAAUAAUA |  |  | 11.9 nM | 13.8 nM | 
UUAAGAGGAUAUCAAAUUUGAUUUUGUGAUACCAGAAUAAUUUUAUUCCCUUGGCAGCAUGACAUGAGGAUCACCCAUGUGUCUU |  |  | 37 nM | 30 nM | 
AUUUAUGGUCGUGAUACCAGACAUACAUGAGGAUCACCCAUGUGAAAUAACAUAAUUUAGGUCCCUUGGCAGCACUUUUUAAUUA |  |  | 53.8 nM | 38.3 nM | 
UGGAAAGCACAUGAGGAUCACCCAUGUGAUACCAGCUGAAACUAAGGCCCUUGGCAGCACAUGGUACCAACCCUUUGGUAGUCCA | 11.9 nM | 50.5 nM |  |  | 
ACGUCACGUUUACUCGUGGUUUCGAUCGAUACCAGUAGCGAGAGUUACCCUUGGCAGCGACAUGAGGAUCACCCAUGUGCGAAGA | 11.8 nM | 15.9 nM |  |  | 
AUCGCACCUGGUGAUACCAGCGUUUGCUCGUGACAUGAGGAUCACCCAUGUGGCCAGUGAUGCCCUUGGCAGCAUGGUCGGUGCA |  |  | 230 nM | 177 nM | 
UUCUACAUGAGGAUCACCCAUGUGGGUGAUACCAGCACUUUUUGGUGCCCUUGGCAGCACAUGAGAAUGCCGUAAAAUCGGCGAU |  |  | 334 nM | 500 nM | 
ACAUGAGGAUCACCCAUGUGGCGUCUUGAUACCAGACGAGAAGUAGUCCCUUGGCAGCAAAUACGUGAGGAUCACACAUGUGCGA | 23.2 nM | 37.3 nM |  |  | 
AGCGACAUGCAUGAUACCAGCUACAUGAGGAUCACCCAUGUACGUCAGUAAUGACUGUGUAGCCCUUGGCAGCAUAGAGCAUGUU | 17.4 nM | 53.6 nM |  |  | 
UUAGAUAUGACGGAUACCAGCGUGUUGUAGAACAUGAGGAUCACCCAUGUAGUGAUCGUGCGCCCUUGGCAGCUGGUAUGUUUGG |  |  | 250 nM | 898 nM | 
UAAAACAUGAGGAUCACCCAUGUAAAUGAUACCAGAGUGAUGAUCCUCCCUUGGCAGCAUAACGCUGAUUGGAAACAAUCAGCGA |  |  | 130 nM | 243 nM | 
AAACAUUGCUCAGAUACCAGACAUGAGGAUCACCCAUGUACCGAGGUACCCGAAAGGAAUGUCCCUUGGCAGCUGAGCAAUGAAA | 12 nM | 129 nM |  |  | 
AUCGUACCUGAUGAUACCAGCAAUUGCUCGUAACAUGAGGAUCACCCAUGUGACCAGUGAUGCCCUUGGCAGCAUGGUCGGUGCA |  |  | 172 nM | 38.5 nM | 
ACAUGAGGAUCACCCAUGUCUGCCACUGAUACCAGCGGAUGCCAACGCCCUUGGCAGCAGAACAUGAGGAUCACCCAUGUAGGCA |  |  | 319 nM | 209 nM | 
AAUAACAUGAGGAUCACCCAUGUAAAAGAUACCAGAGUGAUGAUCCUCCCUUGGCAGCUUAAACGCUAUUGGAAACAAUAGCGAA |  |  | 70.2 nM | 167 nM | 
AUAUGAUCAUAUGAUACCAGAAAUGGUAUUCCUUUCUUUCUUACAUGAGGAUCACCCAUGUUCCCUUGGCAGCAUAUGAUCAUAU | 174 nM | 193 nM |  |  | 
ACAUGAGGAUCACCCAUGUGGCGACUUGAUACCAGACCCGCACUAGUCCCUUGGCAGCAACUACGUGUGGGACACCCAUGUGAAG | 20.8 nM | 33.7 nM |  |  | 

Sequence | apparent Kd (MS2 coat protein [1]; [3]) | apparent Kd (MS2 coat protein [1]; [4]) | apparent Kd (MS2 coat protein [1]; [5]) | apparent Kd (MS2 coat protein [1]; [6]) | further results
UCACAUGAGGAUCACCCAUGUACAGGCGAUACCAGCCGUACAUUGGGCCCUUGGCAGCGCACCGAGACCUUUAUAAGCACCUCGG |  |  | 29.5 nM | 192 nM | 
CAUGAAGUAACUGAUACCAGUGUACACAUGAGGAUCACCCAUGUGUUGGGUUUUGUUGUACACCCUUGGCAGCAGAAUCUUUAUG | 56.6 nM | 100 nM |  |  | 
AGCGCUAUGCAUGAUACCAGCUACAUGAGGAUCACCCAUGUGCGUCAGAAAUGACUGUGUAGCCCUUGGCAGCAUAAAGCAUGUA | 19.1 nM | 46.3 nM |  |  | 
GCCCUUGGCAGCGAUACCAGCCAAAAUUAAAAUAAACCUCUACAUGAGGAUCACCCAUGUGGCCCUUGGCAGCGAUACCAGCAAA | 49.7 nM | 76.4 nM |  |  | 
AUAGUCUUGAGUGAUACCAGACUACAUGAGGAUCACCCAUGUUUCUUUUGGUUAUCAUGUGUCCCUUGGCAGCACGCAUGUAUAG | 16.4 nM | 65.8 nM |  |  | 
AAUAACAUGAGGAUCACCCAUGUAAAAGAUACCAGAUGCAUGAUGAUCCCUUGGCAGCUUAAACGCGAUUGGAAACAAUCGCGAA |  |  | 27.6 nM | 148 nM | 
UGACAUUGCUGCGAUACCAGACAUGAGGAUCACCCAUGUACCAAGGUAAGAAAAUAACAUGUCCCUUGGCAGCGCAGCAAUGUCU | 14.9 nM | 284 nM |  |  | 
AAGGUGAUCCCAGAUACCAGCUUAACAUGAGGAUCACCCAUGUUUGGGACGAAAGUCCCGGGCCCUUGGCAGCUGGGUUGCCAAG |  |  | 196 nM | 131 nM | 
AGCAUUGUAACAGAUACCAGACUUUUAAUGCCUCUAAUAACAUGAGGAUCACCCAUGUAUGUCCCUUGGCAGCUGUUAUGAUGCA | 115 nM | 220 nM |  |  | 
AAUCUGUCGGGUGAUACCAGCCUCGGCACAUCUCGUGCCGAACAUGAGGAUCACCCAUGUGGCCCUUGGCAGCACAUGACAAAUC |  |  | 381 nM | 85.3 nM | 
AAAAUAAAUAAAACGGGUAACAUGAAGGAUACCAGCCAGGAAACUGGCCCUUGGCAGCCUCUACAUGAGGAUCACCCAUGUCCCG |  |  | 445 nM | 35.7 nM | 
ACUUUGUCGGGUGAUACCAGCCUCGGCAAAUCUCGUGCCGAACAUGAGGAUCACCCAUGUGGCCCUUGGCAGCACAUGACAACUC |  |  | 442 nM | 70 nM | 
AUCGUACCUAGUGAUACCAGCAAGUGAUCAUAACAUGAGGAUCACCCAUGUAAUCAGUGAUGCCCUUGGCAGCAUAAUCGUUACA |  |  | 193 nM | 155 nM | 
UAAACACAUGAGGAUCACCCAUGUCAUGAUACCAGUCAACAUGAGGACCCUUGGCAGCAUAAAAUGGGUAACAUGAGGAUCACCC | 38.4 nM | 112 nM |  |  | 
UCGUGUAUAACGGAUACCAGUGAGAAGGAUACAUGAGGAUCACCCAUGUGAGUUGAUCCACACCCUUGGCAGCUGUAUAUAUCUA |  |  | 194 nM | 1100 nM | 
UAUAAAAUAACAGAUACCAGCGUGUUAUAAAACAUGAGGAUCACCCAUGUAGUGAUCAAGCGCCCUUGGCAGCUGGUAUUUUAUG |  |  | 79.3 nM | 133 nM | 
UUCUGGUCCCGUGAUACCAGAGACAUGAGGAUCACCCAUGUACAUGAGGAUCACCCAUGUUUCCCUUGGCAGCACUGUAGGGAGC | 196 nM | 1220 nM |  |  | 
ACUCGGUGUUUGUUGCUCCGAGUUUAUGAUACCAGUUAGUUUUAUGGCCCUUGGCAGCAUAGGACAUGAGGAUCACCCAUGUGUU |  |  | 31.7 nM | 53.8 nM | 
ACGUCUCGAAAACUCGUAGUAACUAUAGAUACCAGUAGCGAGAGUUACCCUUGGCAGCUACAUGAGGAUCACCCAUGUACGAGGA | 15.6 nM | 15 nM |  |  | 
AUUAUCAUGGUCAUAUAUAUAUCUUCAGAUACCAGACUAUAUUAAGUCCCUUGGCAGCUGUUACAUGAGGAUCACCCAUGUUAUA | 172 nM | 43.5 nM |  |  | 
CAUGAAGUAACUGAUACCAGUGUACUGACAUGAGGAUCACCCAUGUUGGGUUUUGUUGUACACCCUUGGCAGCAGAAUCUUUAUG | 69.1 nM | 110 nM |  |  | 
GGCGAUCAGUGAGGAUAUUCCGCGCAAAUACUAGAAGAAGGCACGUAUCAAGGGUUCAGAACAUGAGGAUCACCCAUGUCAAGC |  |  |  |  | apparent Kd (MS2 coat protein [2]; no ligand): 14 nM; apparent Kd (MS2 coat protein [2]; ligand present: flavin mononucleotide): 10.1 nM
